# Source: PubChem
# In the library only some 3.6% were active in any assay of this set; here they are far more common.
# SENP1 FRET inh: human SENP1 catalytic domain inhibitors, primary screen, biochemical, FRET, uHTS; Sentrin-specific protease 1 (Homo sapiens), Q9P0U3; recombinant SENP1 catalytic domain, CyPet-SUMO1-YPet FRET cleavage; inhibition, % at 10 µM; 0.21% of 360,000 active; AID 624204, 2012;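 active = inhibition at least 30% at 10 µM, raw YFP signal under a set limit, fluorescence ratio 0.5 to 1.5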;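 note: 0% = enzyme with DMSO and 100% = no enzyme wells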
#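 System: Recombinant human SENP1 catalytic domain, His6-tagged | Incubation: Enzyme reaction for 50 min at room temperature, dark | Medium: Tris pH 8 with BME, BSA, NP40 and catalase | Also added: 25 nM SUMO1 FRET substrate | Compound: 10 µM single point, 0.5% DMSO | Measured by: FRET fluorescence in CFP and YFP emission channels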
# UCH37 inh: inhibitors of human UCH37 deubiquitinase, primary screen, biochemical, Ub-AMC cleavage, fluorescence | AID 588478, 2011 | Ubiquitin carboxyl-terminal hydrolase isozyme L5 (Homo sapiens), Q9Y5K5 | 0.33% of 330,000 active | inhibition, % (concentration not given with the values) | purified proteasome/UCH37;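 active = mean inhibition over replicate wells above about 20%, limit read from the data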;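 note: 0% = compound-free wells with enzyme and 100% = wells lacking proteasome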
#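 Schedule: 30 min plus 25 min, room temperature / Material: human UCH37 within purified proteasomes / Technique: AMC fluorescence intensity at 355/460 nm / Buffer or medium: pH 7.4 Tris-HCl (50 mM) with ovalbumin, ATP-MgCl2, DTT / Controls: wells without proteasome as full block, compound-free enzyme plus substrate as uninhibited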
# ATG4B inhibitor: ATG4B protease inhibitors, primary screen, biochemical, fluorescence, uHTS | inhibition, % at 8.33 µM | AID 504462, 2011 | ATG4B cleavage of LC3-PLA2, NBD-HPC fluorescence, 1 h | Cysteine protease ATG4B (Homo sapiens), Q9Y4P1 | 0.51% of 340,000 active; in the data active = inhibition above about 40%
# Target sequence (Q9Y4P1 whole entry, looked up): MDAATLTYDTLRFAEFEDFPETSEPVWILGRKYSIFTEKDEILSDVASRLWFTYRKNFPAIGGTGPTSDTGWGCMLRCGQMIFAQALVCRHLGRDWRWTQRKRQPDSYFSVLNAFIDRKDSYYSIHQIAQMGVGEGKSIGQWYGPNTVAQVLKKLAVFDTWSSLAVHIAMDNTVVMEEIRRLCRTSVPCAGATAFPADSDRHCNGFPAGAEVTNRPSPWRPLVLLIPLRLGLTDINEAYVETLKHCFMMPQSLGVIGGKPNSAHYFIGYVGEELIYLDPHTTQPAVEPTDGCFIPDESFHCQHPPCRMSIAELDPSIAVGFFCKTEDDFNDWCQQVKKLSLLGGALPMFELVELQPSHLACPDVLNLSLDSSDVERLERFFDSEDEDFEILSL
# NR3A LBD binder: binders of NR3A ligand-binding domain, primary screen, biophysical, differential scanning fluorimetry, uHTS. NR3A LBD differential scanning fluorimetry, Tm shift; 0% = protein alone, 100% = glycine-bound protein. Tm shift relative to glycine control, % at 25 µM. 2.5% of 340,000 active. AID 1259313, 2017;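 active = melting temperature shift of at least 10% of the positive control shift, at one fixed dose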
# NadD inh: inhibitors of S. aureus NadD, primary screen, biochemical, colorimetric, uHTS; AID 602399, 2012; Nicotinate-nucleotide adenylyltransferase NadD (Staphylococcus aureus N315); purified NadD enzyme, colorimetric absorbance read-out; 0.78% of 360,000 active; inhibition, % at 20 µM; in the data active = inhibition above about 26%
# NadD inh conf: inhibitors of S. aureus NadD, confirmation, biochemical, colorimetric, single concentration; purified S. aureus NadD, colorimetric enzyme assay; AID 624309, 2012; 13% of 2,000 active; inhibition, % at 20 µM; shares compounds with NadD inh; in the data active = inhibition mostly above about 42%, no sharp cut-off; inactive = mostly below about 42%
# Numbers without * were called inactive; · = not tested or not shown; ! = not active in a repeat.
SMILES,SENP1 FRET inh,UCH37 inh,ATG4B inhibitor,NR3A LBD binder,NadD inh,NadD inh conf
CCOc1ccc2nc(N3C(=O)/C(=C/c4ccc(Cl)cc4)NC3=S)sc2c1,33*,·,1,-1,49*,12
CC(C)C[C@H]1CNC(=S)N1C[C@H]1CCCN1C[C@H](Cc1ccccc1)N1C[C@H](Cc2ccc(O)cc2)N(CC2CCCCC2)C1=S,1,·,·,·,35*,0
NC(=O)C[n+]1ccc(C=NO)cc1,·,7,·,·,·,·
COc1ccccc1N1CCN(c2ncc(C(=O)N3CCN(c4cccc(Cl)c4)CC3)c3ccccc23)CC1,-2,-239,3,0,34*,2
O=C(Nc1cc(Cl)ccc1Cl)C1Cc2ccccc2OC1=NO (configuration not stated),·,6,·,·,·,·
CCOc1ccc(CC2S/C(=N/N=Cc3ccco3)NC2=O)cc1 (configuration not stated),·,4,·,·,·,·
Oc1ccc(C[C@H]2CNC(=S)N2CC2CCCN2C[C@H](Cc2ccc(O)cc2)N2C[C@H](Cc3ccccc3)N(CC3CCCCC3)C2=S)cc1 (some centres not stated),-1,·,-2,33*,51*,55*
Oc1ccc(C[C@H]2CNC(=S)N2CC2CCCN2C[C@H](Cc2ccccc2)N2C[C@H](Cc3ccc(O)cc3)N(CC3CCCCC3)C2=S)cc1 (some centres not stated),1,·,·,·,53*,20
Cc1cccc(COc2ccccc2C=NNc2ccc([N+](=O)[O-])cc2)c1,·,-4,·,·,·,·
CCC(=O)NN=Cc1ccc(-c2ccc([N+](=O)[O-])cc2)o1,·,5,·,·,·,·
Cc1ccc(S(=O)(=O)N2CCCC(c3nc4c(nnn4Cc4ccc5c(c4)OCCO5)c(=O)[nH]3)C2)cc1 (configuration not stated),2,6,8,1,37*,30
COc1ccc(C(=O)c2[nH]c(N)c(C(=O)NCCc3c[nH]c4ccccc34)c2-c2ccc(Br)cc2)cc1,-18,·,·,·,44*,29
CCOc1cc(C=NNC(=O)CCn2nc(C)cc2C)ccc1O,·,-2,·,·,·,·
COc1ccc(NC(=O)c2ccccc2[N+](=O)[O-])cc1,3,0,8,-3,-4,·
Cn1nnnc1SC(C(=O)Nc1ccc(F)cc1)c1ccccc1 (configuration not stated),3,-2,-7,-2,-6,·
O=C(Nc1ccc2c(c1)C(=O)NC2=O)c1ccc(Cl)s1,1,-64,-9,1,6,·
Cn1c(/C(C#N)=C(\O)c2ccc(Cl)s2)nc2ccccc21,-55,-86,-1,1,3,·
CC(=NN=C(N)N)c1cccc(Cl)c1,·,3,·,·,·,·
Cc1ccc(NCc2nnc(SCC(=O)c3ccccc3)n2Cc2ccco2)c(C)c1,-9,1,32,-2,25*,57*
C#CCN(C[C@@H]1[C@@H](OC(=O)Nc2cccs2)[C@@H](OC(=O)Nc2cccs2)Cn2c(=O)n(CCCCCC)c(=O)n21)S(=O)(=O)c1ccc(C)cc1,-4,·,·,·,30*,16
O=C(CNc1cccc2ccccc12)N/N=C/C(Br)=C/c1ccccc1,-14,·,-1,16*,45*,24
COc1ccc(-c2csc(NC(=O)CSc3nc(C)nc4sc(C(=O)O)c(C)c34)n2)cc1,0,4,13,-3,30*,22
CCOC(=O)c1ccc(N=c2ssnc2Cl)cc1,1,-1,-10,8,5,·
CC(C)=CCC/C(C)=C/CNC(=O)C[C@H]1C[C@H](C(=O)N2CCCCC2)[C@@]2(CCc3ccccc3)c3[nH]c4cc(-c5ccco5)ccc4c3CCN2C1=O,-69,-36,17,2,44*,11
